# Assay results: ChEMBL document CHEMBL1135980, “Novel angular benzophenazines: dual topoisomerase I and topoisomerase II inhibitors as potential anticancer agents” (J Med Chem, 2002)
# pIC50: −log10 of the molar value.
# Experiments:
# [1] = tested on: NCI-H69; assay: Cytotoxicity measured using the H69 parental (H69/P) human small cell lung carcinoma cell line; assay type: functional, cell-based
# In short: (§1)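 H69/P (parental) or H69/LX4 (P-glycoprotein-overexpressing) human SCLC cells; compound added, then 5-6 days incubation; proliferation read with Alamar Blue.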
# [2] = tested on: NCI-H69; assay: Cytotoxicity measured using the drug resistant, P-glycoprotein (Pgp) expressing human small cell lung carcinoma cell line H69/LX4; assay type: functional, cell-based; in short: as §1
# [3] = tested on: NCI-H69; assay: Rf is the resistance factor and is the ratio of the IC50 on the resistant cell line over the IC50 on the parental H69/P cell line; assay type: functional, Homo sapiens
# In short: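 Resistance factor computed as IC50 in H69/LX4 (Pgp-overexpressing) divided by IC50 in H69/P. Both IC50s come from a 5-6 day Alamar Blue proliferation assay.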
# [4] = tested on: COR-L23; assay: Cytotoxicity measured using the COR-L23 parental (COR-L23/P) human non small cell lung carcinoma cell line; assay type: functional, cell-based
# In short: (§2)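 COR-L23/P (parental) or COR-L23/R (MRP-overexpressing) human NSCLC cells; compound added, then 5-6 days incubation; proliferation read by sulforhodamine B staining.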
# [5] = tested on: COR-L23; assay: Cytotoxicity measured with the drug resistant human non small cell lung carcinoma cell line COR-L23 (COR-L23/R) which over expresses multidrug resistance associated with protein(MRP); assay type: functional, cell-based; in short: as §2
# [6] = Rf is the resistance factor and is the ratio of the IC50 on the resistant cell line over the IC50 on the parental COR-L23/P cell line; details: human
# In short: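 Resistance factor computed as IC50 in COR-L23/R (MRP-overexpressing) divided by IC50 in COR-L23/P. Both IC50s come from a 5-6 day sulforhodamine B proliferation assay.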
Rf [6],SMILES,pIC50 [1],pIC50 [2],Rf [3],pIC50 [4],pIC50 [5]
–,COc1cccc2c1ccc1nc3cccc(C(=O)NC(CN(C)C)C(C)C)c3nc12 (centres undefined),7.46,7.60,0.7,–,–
–,CN(C)CCNC(=O)c1cccc2nc3ccc4c(OCc5ccccc5)cccc4c3nc12,6.25,6.05,1.6,–,–
–,CN(C)CCNC(=O)c1cccc2nc3ccc4c(C#N)cccc4c3nc12,7.00,6.83,1.5,–,–
1.1,CN(C)CCNC(=O)c1cccc2nc3ccc4c(O)cccc4c3nc12,7.46,7.32,1.4,7.82,7.77
–,COc1cccc2c1ccc1nc3cccc(C(=O)NC(CO)CN(C)C)c3nc12 (centres undefined),7.64,7.55,1.2,–,–
–,COc1cccc2c1ccc1nc3cccc(C(=O)N[C@@H]4CCN(C)C4)c3nc12,7.10,6.89,1.6,–,–
–,CNCCNC(=O)c1cccc2nc3ccc4c(OC)cccc4c3nc12,7.00,6.63,2.4,–,–
–,COc1cccc2c1ccc1nc3cccc(C(=O)NCCN4CCCC4)c3nc12,7.40,7.11,1.9,–,–
–,COc1ccc2nc3ccc4c(OC)cccc4c3nc2c1C(=O)NCCN(C)C,5.58,5.44,1.4,–,–
1.4,CN(C)CCNC(=O)c1cccc2nc3ccc4cc(O)ccc4c3nc12,6.96,6.71,1.8,7.17,7.02
–,COc1cccc2c1ccc1nc3cccc(C(=O)NCCN4CCOCC4)c3nc12,6.22,6.00,1.7,–,–
–,COc1cccc2c1ccc1nc3cc(Br)cc(C(=O)NCCN(C)C)c3nc12,6.80,7.00,0.6,–,–
–,CN(C)CCNC(=O)c1c(O)ccc2nc3ccc4c(O)cccc4c3nc12,7.72,7.60,1.3,–,–
–,CN(C)CCNC(=O)c1cccc2nc3ccc4c(OCCCC#N)cccc4c3nc12,7.41,7.24,1.5,–,–
–,CN(C)CCNC(=O)c1cccc2nc3ccc4ccc([N+](=O)[O-])cc4c3nc12,7.03,6.99,1.1,–,–
–,CNc1ccc2nc3ccc4c(OC)cccc4c3nc2c1C(=O)NCCN(C)C,6.90,6.84,1.1,–,–
–,CN(C)CCNC(=O)c1cccc2nc3ccc4c(N(S(C)(=O)=O)S(C)(=O)=O)cccc4c3nc12,5.67,< 5.30,>2.3,–,–
–,CN(C)CCNC(=O)c1cccc2nc3ccc4c(F)cccc4c3nc12,6.95,7.11,0.7,–,–
1.2,CN(C)CCNC(=O)c1cccc2nc3ccc4c([N+](=O)[O-])cccc4c3nc12,7.02,6.92,1.3,7.70,7.62
–,CN(C)CCNC(=O)c1cccc2nc3ccc4c(Br)cccc4c3nc12,7.11,6.77,2.2,–,–
–,CN(C)CCNC(=O)c1cccc2nc3ccc4c(NS(C)(=O)=O)cccc4c3nc12,5.67,5.30,2.3,–,–
–,COc1cccc2c1ccc1nc3cccc(C(=O)N[C@@H](C)CN(C)C)c3nc12,7.02,6.92,1.3,–,–
–,Cc1cccc2c1ccc1nc3cccc(C(=O)NCCN(C)C)c3nc12,6.93,7.01,0.8,–,–
–,COc1cccc2c1ccc1nc3cccc(C(=O)NCC(O)CN)c3nc12 (centres undefined),6.29,< 5.30,>9.7,–,–
–,COc1cccc2c1C(=O)c1c(O)c3c(c(O)c1C2=O)C[C@@](O)(C(=O)CO)C[C@@H]3O[C@H]1C[C@H](N)[C@H](O)[C@H](C)O1 [DOXORUBICIN],–,5.41,142,7.70,6.50
–,CC[C@@]1(O)C(=O)OCc2c1cc1n(c2=O)Cc2cc3c(CN(C)C)c(O)ccc3nc2-1 [TOPOTECAN],–,7.20,3.9,7.88,7.70
